Results as given in ChEMBL document CHEMBL4689842, “EUbOPEN Chemogenomics Library wave 1” (2021).

Tested on: Fibroblast
Experiment: Multiplex assay against human fibroblast
Format: toxicity, cell-based
Outline: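 Live cells carried four stains from seeding: Hoechst33342, BioTracker Green Microtubule Cytoskeleton Dye, MitoTracker Red and Annexin V Alexa Fluor 680. They were imaged on a CQ1 microscope at 37°C and 5% CO2 after compound addition. Using CellPathfinder machine-learning gating, cells were split into Hoechst high-intensity objects or normal cells, normal cells into healthy, pyknosed or fragmented nuclei, and pyknosed cells into mitotic or apoptotic; tubulin, mitochondrial-mass and membrane-permeability phenotypes are per cents of healthy-nucleus cells.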

[1] = 12 h, 1 µM, compound concentration 1 uM, replicate 1
[2] = 12 h, 1 µM, compound concentration 1 uM, replicate 2
[3] = 12 h, 10 µM, compound concentration 10 uM, replicate 1
[4] = 12 h, 10 µM, compound concentration 10 uM, replicate 2
[5] = 24 h, 1 µM, compound concentration 1 uM, replicate 1
[6] = 24 h, 1 µM, compound concentration 1 uM, replicate 2
[7] = 24 h, 10 µM, compound concentration 10 uM, replicate 1
[8] = 24 h, 10 µM, compound concentration 10 uM, replicate 2
[9] = 48 h, 1 µM, compound concentration 1 uM, replicate 1
[10] = 48 h, 1 µM, compound concentration 1 uM, replicate 2
[11] = 48 h, 10 µM, compound concentration 10 uM, replicate 1
[12] = 48 h, 10 µM, compound concentration 10 uM, replicate 2

Structure (SMILES): COc1cc2ncn(-c3cc(OCc4ccccc4C(F)(F)F)c(C(N)=O)s3)c2cc1OC [GW843682X]
- Population Apoptotic (%) [1]: 62%
- Population Fragmented Nuclei (%) [1]: 29%
- Population Healthy Nuclei (%) [1]: 40%
- Population Hoechst High Intensity Objects (%) [1]: 14%
- Population Membrane Permeable-Phenotype (%) [1]: 28%
- Population Mitochondria Different-Phenotype (%) [1]: 2%
- Population Mitotic Cells (%) [1]: 37%
- Population Normal (%) [1]: 85%
- Population Pyknosed Nuclei (%) [1]: 29%
- Population Tubulin-Different-Phenotype (%) [1]: 54%
- Total Cell Count [1]: 145
- Population Apoptotic (%) [2]: 50%
- Population Fragmented Nuclei (%) [2]: 9%
- Population Healthy Nuclei (%) [2]: 80%
- Population Hoechst High Intensity Objects (%) [2]: 10%
- Population Membrane Permeable-Phenotype (%) [2]: 12%
- Population Mitochondria Different-Phenotype (%) [2]: 10%
- Population Mitotic Cells (%) [2]: 50%
- Population Normal (%) [2]: 89%
- Population Pyknosed Nuclei (%) [2]: 9%
- Population Tubulin-Different-Phenotype (%) [2]: 20%
- Total Cell Count [2]: 83
- Population Apoptotic (%) [3]: 54%
- Population Fragmented Nuclei (%) [3]: 18%
- Population Healthy Nuclei (%) [3]: 40%
- Population Hoechst High Intensity Objects (%) [3]: 17%
- Population Membrane Permeable-Phenotype (%) [3]: 19%
- Population Mitochondria Different-Phenotype (%) [3]: 29%
- Population Mitotic Cells (%) [3]: 45%
- Population Normal (%) [3]: 82%
- Population Pyknosed Nuclei (%) [3]: 41%
- Population Tubulin-Different-Phenotype (%) [3]: 88%
- Total Cell Count [3]: 182
- Population Apoptotic (%) [4]: 50%
- Population Fragmented Nuclei (%) [4]: 13%
- Population Healthy Nuclei (%) [4]: 75%
- Population Hoechst High Intensity Objects (%) [4]: 6%
- Population Membrane Permeable-Phenotype (%) [4]: 25%
- Population Mitochondria Different-Phenotype (%) [4]: 88%
- Population Mitotic Cells (%) [4]: 50%
- Population Normal (%) [4]: 93%
- Population Pyknosed Nuclei (%) [4]: 11%
- Population Tubulin-Different-Phenotype (%) [4]: 98%
- Total Cell Count [4]: 68
- Population Apoptotic (%) [5]: 61%
- Population Fragmented Nuclei (%) [5]: 27%
- Population Healthy Nuclei (%) [5]: 45%
- Population Hoechst High Intensity Objects (%) [5]: 16%
- Population Membrane Permeable-Phenotype (%) [5]: 28%
- Population Mitochondria Different-Phenotype (%) [5]: 7%
- Population Mitotic Cells (%) [5]: 38%
- Population Normal (%) [5]: 83%
- Population Pyknosed Nuclei (%) [5]: 26%
- Population Tubulin-Different-Phenotype (%) [5]: 66%
- Total Cell Count [5]: 139
- Population Apoptotic (%) [6]: 55%
- Population Fragmented Nuclei (%) [6]: 11%
- Population Healthy Nuclei (%) [6]: 74%
- Population Hoechst High Intensity Objects (%) [6]: 5%
- Population Membrane Permeable-Phenotype (%) [6]: 10%
- Population Mitochondria Different-Phenotype (%) [6]: 19%
- Population Mitotic Cells (%) [6]: 44%
- Population Normal (%) [6]: 94%
- Population Pyknosed Nuclei (%) [6]: 14%
- Population Tubulin-Different-Phenotype (%) [6]: 17%
- Total Cell Count [6]: 85
- Population Apoptotic (%) [7]: 74%
- Population Fragmented Nuclei (%) [7]: 14%
- Population Healthy Nuclei (%) [7]: 41%
- Population Hoechst High Intensity Objects (%) [7]: 21%
- Population Membrane Permeable-Phenotype (%) [7]: 25%
- Population Mitochondria Different-Phenotype (%) [7]: 32%
- Population Mitotic Cells (%) [7]: 25%
- Population Normal (%) [7]: 78%
- Population Pyknosed Nuclei (%) [7]: 43%
- Population Tubulin-Different-Phenotype (%) [7]: 94%
- Total Cell Count [7]: 171
- Population Apoptotic (%) [8]: 50%
- Population Fragmented Nuclei (%) [8]: 13%
- Population Healthy Nuclei (%) [8]: 69%
- Population Hoechst High Intensity Objects (%) [8]: 9%
- Population Membrane Permeable-Phenotype (%) [8]: 41%
- Population Mitochondria Different-Phenotype (%) [8]: 91%
- Population Mitotic Cells (%) [8]: 50%
- Population Normal (%) [8]: 90%
- Population Pyknosed Nuclei (%) [8]: 17%
- Population Tubulin-Different-Phenotype (%) [8]: 97%
- Total Cell Count [8]: 67
- Population Apoptotic (%) [9]: 52%
- Population Fragmented Nuclei (%) [9]: 39%
- Population Healthy Nuclei (%) [9]: 38%
- Population Hoechst High Intensity Objects (%) [9]: 18%
- Population Membrane Permeable-Phenotype (%) [9]: 21%
- Population Mitochondria Different-Phenotype (%) [9]: 7%
- Population Mitotic Cells (%) [9]: 47%
- Population Normal (%) [9]: 81%
- Population Pyknosed Nuclei (%) [9]: 21%
- Population Tubulin-Different-Phenotype (%) [9]: 65%
- Total Cell Count [9]: 130
- Population Apoptotic (%) [10]: 75%
- Population Fragmented Nuclei (%) [10]: 22%
- Population Healthy Nuclei (%) [10]: 73%
- Population Hoechst High Intensity Objects (%) [10]: 9%
- Population Membrane Permeable-Phenotype (%) [10]: 13%
- Population Mitochondria Different-Phenotype (%) [10]: 1%
- Population Mitotic Cells (%) [10]: 25%
- Population Normal (%) [10]: 90%
- Population Pyknosed Nuclei (%) [10]: 3%
- Population Tubulin-Different-Phenotype (%) [10]: 53%
- Total Cell Count [10]: 120
- Population Apoptotic (%) [11]: 61%
- Population Fragmented Nuclei (%) [11]: 27%
- Population Healthy Nuclei (%) [11]: 45%
- Population Hoechst High Intensity Objects (%) [11]: 19%
- Population Membrane Permeable-Phenotype (%) [11]: 24%
- Population Mitochondria Different-Phenotype (%) [11]: 13%
- Population Mitotic Cells (%) [11]: 38%
- Population Normal (%) [11]: 80%
- Population Pyknosed Nuclei (%) [11]: 27%
- Population Tubulin-Different-Phenotype (%) [11]: 95%
- Total Cell Count [11]: 177
- Population Apoptotic (%) [12]: 50%
- Population Fragmented Nuclei (%) [12]: 29%
- Population Healthy Nuclei (%) [12]: 55%
- Population Hoechst High Intensity Objects (%) [12]: 16%
- Population Membrane Permeable-Phenotype (%) [12]: 6%
- Population Mitochondria Different-Phenotype (%) [12]: 21%
- Population Mitotic Cells (%) [12]: 50%
- Population Normal (%) [12]: 83%
- Population Pyknosed Nuclei (%) [12]: 14%
- Population Tubulin-Different-Phenotype (%) [12]: 92%
- Total Cell Count [12]: 162

Structure (SMILES): CC(C)CC(=O)Nc1[nH]nc2c1CN(C(=O)C1CCN(C)CC1)C2(C)C [PHA-793887]
- Population Apoptotic (%) [1]: 81%
- Population Fragmented Nuclei (%) [1]: 21%
- Population Healthy Nuclei (%) [1]: 60%
- Population Hoechst High Intensity Objects (%) [1]: 11%
- Population Membrane Permeable-Phenotype (%) [1]: 4%
- Population Mitochondria Different-Phenotype (%) [1]: 3%
- Population Mitotic Cells (%) [1]: 18%
- Population Normal (%) [1]: 88%
- Population Pyknosed Nuclei (%) [1]: 18%
- Population Tubulin-Different-Phenotype (%) [1]: 4%
- Total Cell Count [1]: 233
- Population Apoptotic (%) [2]: 50%
- Population Fragmented Nuclei (%) [2]: 48%
- Population Healthy Nuclei (%) [2]: 31%
- Population Hoechst High Intensity Objects (%) [2]: 46%
- Population Membrane Permeable-Phenotype (%) [2]: 22%
- Population Mitochondria Different-Phenotype (%) [2]: 44%
- Population Mitotic Cells (%) [2]: 50%
- Population Normal (%) [2]: 53%
- Population Pyknosed Nuclei (%) [2]: 20%
- Population Tubulin-Different-Phenotype (%) [2]: 22%
- Total Cell Count [2]: 54
- Population Apoptotic (%) [3]: 73%
- Population Fragmented Nuclei (%) [3]: 23%
- Population Healthy Nuclei (%) [3]: 66%
- Population Hoechst High Intensity Objects (%) [3]: 12%
- Population Membrane Permeable-Phenotype (%) [3]: 4%
- Population Mitochondria Different-Phenotype (%) [3]: 7%
- Population Mitotic Cells (%) [3]: 26%
- Population Normal (%) [3]: 87%
- Population Pyknosed Nuclei (%) [3]: 10%
- Population Tubulin-Different-Phenotype (%) [3]: 4%
- Total Cell Count [3]: 277
- Population Apoptotic (%) [4]: 33%
- Population Fragmented Nuclei (%) [4]: 68%
- Population Healthy Nuclei (%) [4]: 24%
- Population Hoechst High Intensity Objects (%) [4]: 33%
- Population Membrane Permeable-Phenotype (%) [4]: 20%
- Population Mitochondria Different-Phenotype (%) [4]: 40%
- Population Mitotic Cells (%) [4]: 66%
- Population Normal (%) [4]: 66%
- Population Pyknosed Nuclei (%) [4]: 7%
- Population Tubulin-Different-Phenotype (%) [4]: 30%
- Total Cell Count [4]: 62
- Population Apoptotic (%) [5]: 71%
- Population Fragmented Nuclei (%) [5]: 20%
- Population Healthy Nuclei (%) [5]: 65%
- Population Hoechst High Intensity Objects (%) [5]: 13%
- Population Membrane Permeable-Phenotype (%) [5]: 6%
- Population Mitochondria Different-Phenotype (%) [5]: 1%
- Population Mitotic Cells (%) [5]: 28%
- Population Normal (%) [5]: 86%
- Population Tubulin-Different-Phenotype (%) [5]: 3%
- Total Cell Count [5]: 225
- Population Apoptotic (%) [6]: 66%
- Population Fragmented Nuclei (%) [6]: 57%
- Population Healthy Nuclei (%) [6]: 28%
- Population Hoechst High Intensity Objects (%) [6]: 37%
- Population Membrane Permeable-Phenotype (%) [6]: 16%
- Population Mitochondria Different-Phenotype (%) [6]: 25%
- Population Mitotic Cells (%) [6]: 33%
- Population Normal (%) [6]: 62%
- Population Pyknosed Nuclei (%) [6]: 14%
- Population Tubulin-Different-Phenotype (%) [6]: 16%
- Total Cell Count [6]: 67
- Population Apoptotic (%) [7]: 61%
- Population Fragmented Nuclei (%) [7]: 23%
- Population Healthy Nuclei (%) [7]: 64%
- Population Hoechst High Intensity Objects (%) [7]: 11%
- Population Membrane Permeable-Phenotype (%) [7]: 3%
- Population Mitochondria Different-Phenotype (%) [7]: 6%
- Population Mitotic Cells (%) [7]: 38%
- Population Normal (%) [7]: 88%
- Population Pyknosed Nuclei (%) [7]: 12%
- Population Tubulin-Different-Phenotype (%) [7]: 6%
- Total Cell Count [7]: 284
- Population Apoptotic (%) [8]: 100%
- Population Fragmented Nuclei (%) [8]: 72%
- Population Healthy Nuclei (%) [8]: 20%
- Population Hoechst High Intensity Objects (%) [8]: 32%
- Population Membrane Permeable-Phenotype (%) [8]: 0%
- Population Mitochondria Different-Phenotype (%) [8]: 11%
- Population Mitotic Cells (%) [8]: 0%
- Population Normal (%) [8]: 67%
- Population Pyknosed Nuclei (%) [8]: 6%
- Population Tubulin-Different-Phenotype (%) [8]: 22%
- Total Cell Count [8]: 64
